What all share (assay type): ADME, organism-based
For data set [1], the system named is Rattus norvegicus. The data set is described as follows: % distribution of the radioiron in rat kidney followed by intravenous injection of transferrin pre-incubated with 10 mg of chelating agent. As to conditions: in vivo. In short, it runs like this:
(§1)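 Normal rats. Fresh rat plasma was labelled with ⁵⁹FeCl₃ plus excess citrate (citrate:Fe >50:1; final 0.5 μCi ⁵⁹Fe/mL). It was preincubated with 10 mg chelating agent and 1 mL was injected iv. Blood (1 mL), weighed liver portions, and whole spleen and kidney were counted in a well-type gamma counter. Feces and urine were collected separately in metabolic cages. Results are percent of injected ⁵⁹Fe ± SD.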

The subject of data set [2] is Rattus norvegicus. The data set can be described thus: % distribution of the radioiron in rat kidney followed by intravenous injection of chelating agent. The settings on record: in vivo.
Data set [3] is filed under the species Rattus norvegicus. The data set can be described thus: […] determined in faces of rat followed by […] of chelating agent. The settings on record: in vivo, iv. In short, it runs like this: (§2)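 Normal rats. Storage iron was labelled with [⁵⁹Fe]ferritin, given im as 1 mL in sterile normal saline (0.2–0.4 μCi ⁵⁹Fe/mL, 40 μg ferritin iron). The ferritin was prepared in vivo from [⁵⁹Fe]citrate in iron-dextran-loaded rats. Chelator was given separately afterwards, 40 mg im as aqueous solution. Blood, liver, spleen and kidney were gamma-counted. Stool and urine were collected separately in metabolic cages. Results are percent of injected ⁵⁹Fe.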

Data set [4] concerns Rattus norvegicus. The data set is described as follows: % excretion of radioiron determined in feces of rat followed by intravenous injection of transferrin pre-incubated with 10 mg of chelating agent. As to conditions: in vivo. In short, it runs like this: as §1
In data set [5] the test system is Rattus norvegicus. The data set is described as follows: % distribution of the radioiron in rat liver followed by intravenous injection of chelating agent. The settings on record: in vivo.
Data set [6] has as its system Rattus norvegicus. The data set can be described thus: % distribution of the radioiron in blood of rat followed by intravenous injection of chelating agent. The settings on record: in vivo.
In data set [7] the test system is Rattus norvegicus. The data set is described as follows: % distribution of the radioiron in rat spleen followed by intravenous injection of transferrin pre-incubated with 10 mg of chelating agent. As to conditions: in vivo. Put shortly: as §1
Data set [8] is filed under the species Rattus norvegicus. The data set can be described thus: […] determined in urine of rat followed by […] of chelating agent. The settings on record: in vivo, iv. In short, it runs like this: as §2
Data set [9] relates to Rattus norvegicus. The data set can be described thus: % excretion of radioiron determined in urine of rat followed by intravenous injection of transferrin preincubated with 10 mg of chelating agent. As to conditions: in vivo. In short, it runs like this:
as §1

Data set [10] deals with Rattus norvegicus. The data set is described as follows: % distribution of the radioiron in rat liver followed by intravenous injection of transferrin preincubated with 10 mg of chelating agent. As to conditions: in vivo. In short, it runs like this: as §1
Data set [11] has as its system Rattus norvegicus. The data set can be described thus: % distribution of the radioiron in blood of rats followed by intravenous injection of transferrin pre-incubated with 10 mg of chelating agent. As to conditions: in vivo. In short, it runs like this:
as §1

The subject of data set [12] is Rattus norvegicus. The data set can be described thus: % distribution of the radioiron in rat spleen followed by intravenous injection of chelating agent. As to conditions: in vivo.

On to `CC(=O)N(O)CCCCCNC(=O)CCC(=O)N(O)CCCCCNC(=O)CCC(=O)N(O)CCCCCN` [DEFEROXAMINE], for which the Distribution with Rattus norvegicus [1] is 0.6%; in the data set on Rattus norvegicus [2] it was 0.3%; in the data set listed under Rattus norvegicus [3] it was 15.5%; in the data set with Rattus norvegicus [4], 18.7%; with Rattus norvegicus [5] it was 71.3%; in the data set with Rattus norvegicus [6] it was 1.8%. Further, the Distribution in the data set on Rattus norvegicus [7] is listed as 0.2%; in the data set listed under Rattus norvegicus [8], 0.08%; in the data set with Rattus norvegicus [9], 62.9%; in the data set with Rattus norvegicus [10], 3%; in the data set with Rattus norvegicus [11], 7.4%; in the data set with Rattus norvegicus [12] it was 0.4%.
`Cc1ncc(CO)c(/C=N/Nc2nc(-c3ccccc3)cs2)c1O`: the Distribution with Rattus norvegicus [2] was determined as 0.5%; in the data set listed under Rattus norvegicus [3] it was 8.2%; in the data set on Rattus norvegicus [5], 66.7%; in the data set on Rattus norvegicus [6], 19.6%; in the data set listed under Rattus norvegicus [8] it was 0.04%; with Rattus norvegicus [12], 0.6%.
Regarding `Cc1csc(N/N=C/c2c(CO)cnc(C)c2O)n1`, the Distribution was found to be 0.4% with Rattus norvegicus [2]; 6.5% in the data set filed under Rattus norvegicus [3]; 60.2% with Rattus norvegicus [5]; 19.1% in the data set with Rattus norvegicus [6]; 0.01% in the data set filed under Rattus norvegicus [8]; 0.8% in the data set on Rattus norvegicus [12].
As for `Cc1ncc(CO)c(/C=N/NC(=O)c2ccnc3ccccc23)c1O`, the Distribution with Rattus norvegicus [1] is reported as 1%; with Rattus norvegicus [4], 6.8%; in the data set with Rattus norvegicus [7], 0.6%; with Rattus norvegicus [9], 0.4%; in the data set with Rattus norvegicus [10] it was 12.6%; with Rattus norvegicus [11], 27.9%.
Regarding `Cc1ncc(CO)c(/C=N/NC(=O)c2cccnc2)c1O`, the Distribution in the data set with Rattus norvegicus [1] was found to be 1%; in the data set with Rattus norvegicus [4], 6%; in the data set on Rattus norvegicus [7], 0.9%; in the data set on Rattus norvegicus [9], 0.3%; with Rattus norvegicus [10] it was 16.2%; with Rattus norvegicus [11], 39.6%.
For `COc1ccc(COC(=O)N/N=C/c2c(CO)cnc(C)c2O)cc1`, the Distribution in the data set on Rattus norvegicus [1] amounted to 0.8%; in the data set on Rattus norvegicus [4], 3.3%; in the data set with Rattus norvegicus [7], 0.6%; in the data set on Rattus norvegicus [9], 0.02%; in the data set on Rattus norvegicus [10], 14.7%; in the data set on Rattus norvegicus [11] it was 27%.
Consider `Cc1ncc(CO)c(/C=N/NC(=O)c2ccncc2)c1O` [PYRIDOXAL ISONICOTINOYL HYDRAZONE], for which the Distribution in the data set on Rattus norvegicus [1] stood at 0.6%; in the data set on Rattus norvegicus [2], 0.3%; in the data set filed under Rattus norvegicus [3], 12%; in the data set on Rattus norvegicus [4], 32.8%; in the data set on Rattus norvegicus [5], 78.7%; in the data set on Rattus norvegicus [6] it was 2.3%. Besides, the Distribution in the data set with Rattus norvegicus [7] turned out to be 0.4%; in the data set filed under Rattus norvegicus [8], 0.05%; with Rattus norvegicus [9], 4.3%; in the data set with Rattus norvegicus [10], 9.6%; in the data set on Rattus norvegicus [11], 32%; with Rattus norvegicus [12], 0.5%.
For `CCOC(=O)N/N=C/c1c(CO)cnc(C)c1O`, the Distribution in the data set with Rattus norvegicus [2] stood at 0.4%; in the data set filed under Rattus norvegicus [3], 8.6%; in the data set with Rattus norvegicus [5] it was 63.8%; in the data set with Rattus norvegicus [6], 19%; in the data set listed under Rattus norvegicus [8], 0.03%; in the data set on Rattus norvegicus [12], 0.7%.
As to `CC(=O)OCc1cnc(C)c(O)c1/C=N\NC(=O)c1ccncc1`, the Distribution in the data set with Rattus norvegicus [1] is recorded as 0.8%; in the data set with Rattus norvegicus [4], 10.4%; in the data set on Rattus norvegicus [7], 0.6%; with Rattus norvegicus [9], 0.8%; in the data set with Rattus norvegicus [10], 15.7%; with Rattus norvegicus [11], 31.7%.
Consider `Cc1ncc(CO)c(/C=N/NC(=O)OC(C)(C)C)c1O`, for which the Distribution in the data set with Rattus norvegicus [2] is on record as 0.4%; in the data set filed under Rattus norvegicus [3], 7.3%; in the data set with Rattus norvegicus [5], 63.2%; in the data set on Rattus norvegicus [6] it was 19.4%; in the data set listed under Rattus norvegicus [8], 0.08%; with Rattus norvegicus [12], 0.55%.
Take `Cc1ncc(CO)c(/C=N/NC(N)=O)c1O`: the Distribution with Rattus norvegicus [2] turned out to be 0.3%; in the data set listed under Rattus norvegicus [3] it was 4.1%; with Rattus norvegicus [5], 82.4%; with Rattus norvegicus [6], 12.3%; in the data set listed under Rattus norvegicus [8], 0.09%; with Rattus norvegicus [12] it was 1%.

(Values after ChEMBL document CHEMBL1122337, “Syntheses of iron bis(pyridoxal isonicotinoylhydrazone)s and the in vivo iron-removal properties of some pyridoxal derivatives” (J Med Chem, 1983).)
